ChEMBL document CHEMBL3352384, “Synthesis and biological activity of new salicylanilide N,N-disubstituted carbamates and thiocarbamates” (Bioorg Med Chem, 2014)
In brackets after ≈: the same amount, converted by molar mass.

Columns and labels:
[1] = tested on: Mycobacterium kansasii; assay: Antimycobacterial activity against Mycobacterium kansasii 235/80 assessed as complete growth inhibition after 7 days; type: functional; settings: 235/80, 168 h
Outline: (§1)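 Dilutions of M. kansasii inoculum were 10-4 for strain 235/80 and 10-5 for clinical isolate 6509/96. MIC was the lowest concentration giving complete growth inhibition, run in quadruplicate and repeated twice.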

[2] = Selectivity index, ratio of IC50 for human HepG2 cells to MIC for atypical mycobacteria
Outline: (§2)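 Selectivity index = HepG2 IC50 / MIC. HepG2 cells (passage 3–4) grown in Eagle's MEM with 10% FBS, L-glutamine and non-essential amino acids. Compounds added from DMSO, eight concentrations in triplicate, tetrazolium-reduction colorimetric read-out. IC50 is the concentration reducing viability to 50% of control; 10% DMSO as 0% viability.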

[3] = tested on: Mycobacterium avium; assay: Antimycobacterial activity against Isoniazid, rifampicin, ofloxacin and ethambutol-resistant Mycobacterium avium 330/88 assessed as complete growth inhibition after 21 days; type: functional; settings: 330/88, 504 h
Outline: (§3)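 M. tuberculosis 331/88 (H37Rv) inoculum diluted 10-3, M. avium 330/88 diluted 10-5. MIC is the lowest concentration giving complete growth inhibition. Isoniazid and p-aminosalicylic acid as references. Quadruplicate, repeated twice.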

[4] = tested on: Mycobacterium kansasii; assay: Antimycobacterial activity against clinical isolate Mycobacterium kansasii 6509/96 assessed as complete growth inhibition after 21 days; type: functional; settings: 6509/96, 504 h; outline: as §1
[5] = tested on: Staphylococcus epidermidis; assay: Antimicrobial activity against Staphylococcus epidermidis H 6966/08 after 24 hrs by microdilution method; type: functional; settings: H 6966/08, 24 h
Outline: (§4)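 Broth microdilution in Mueller-Hinton broth, compounds dissolved in DMSO, final concentrations 500 to 0.49 µM. Benzylpenicillin and bacitracin were run as comparators. MIC was taken as 95% (IC95) or greater growth reduction versus control. Each determination was done twice.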

[6] = tested on: Staphylococcus aureus; assay: Antimicrobial activity against Staphylococcus aureus CCM 4516/08 after 48 hrs by microdilution method; type: functional; settings: CCM 4516/08, 48 h
Outline: (§5)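 Mueller-Hinton broth microdilution; compounds dissolved in DMSO, final concentrations 500 to 0.49 µM. […] Benzylpenicillin and bacitracin as comparators. Each determination done twice.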

[7] = tested on: Mycobacterium kansasii; assay: Antimycobacterial activity against Mycobacterium kansasii 235/80 assessed as complete growth inhibition after 14 days; type: functional; settings: 235/80, 336 h; outline: as §1
[8] = tested on: Staphylococcus aureus; assay: Antimicrobial activity against methicillin-resistant Staphylococcus aureus H 5996/08 after 48 hrs by microdilution method; type: functional; settings: H 5996/08, 48 h; outline: as §5
[9] = tested on: Mycobacterium kansasii; assay: Antimycobacterial activity against clinical isolate Mycobacterium kansasii 6509/96 assessed as complete growth inhibition after 7 days; type: functional; settings: 6509/96, 168 h; outline: as §1
[10] = tested on: Enterococcus sp.; assay: Antimicrobial activity against Enterococcus sp. J 14365/08 after 48 hrs by microdilution method; type: functional; settings: J 14365/08, 48 h; outline: as §4
[11] = tested on: Staphylococcus epidermidis; assay: Antimicrobial activity against Staphylococcus epidermidis H 6966/08 after 48 hrs by microdilution method; type: functional; settings: H 6966/08, 48 h; outline: as §4
[12] = Selectivity index, ratio of IC50 for human HepG2 cells to MIC for methicillin-resistant Staphylococcus aureus H 5996/08; outline: as §2
[13] = tested on: HepG2; assay: Cytotoxicity against human HepG2 cells assessed as reduction in cell viability after 24 hrs by MTS assay; type: cell-based; settings: HepG2, 24 h
Outline: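 HepG2 hepatocellular carcinoma cells (passage 3–4) were grown in Eagle's MEM with 10% FBS, 1% L-glutamine and non-essential amino acids. Compounds were added from DMSO at eight concentrations in triplicate, with 10% DMSO as the 0% viability control. Viability was read by tetrazolium salt reduction (CellTiter 96 AQueous One). IC50 is the concentration reducing viability to 50% of control.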

[14] = tested on: Mycobacterium avium; assay: Antimycobacterial activity against Isoniazid, rifampicin, ofloxacin and ethambutol-resistant Mycobacterium avium 330/88 assessed as complete growth inhibition after 14 days; type: functional; settings: 330/88, 336 h; outline: as §3
[15] = tested on: Mycobacterium tuberculosis; assay: Antimycobacterial activity against Mycobacterium tuberculosis H37Rv 331/88 assessed as complete growth inhibition after 14 days; type: functional; settings: H37Rv 331/88, 336 h; outline: as §3
[16] = tested on: Staphylococcus aureus; assay: Antimicrobial activity against Staphylococcus aureus CCM 4516/08 after 24 hrs by microdilution method; type: functional; settings: CCM 4516/08, 24 h; outline: as §5
[17] = tested on: Trichophyton mentagrophytes; assay: Antimicrobial activity against Trichophyton mentagrophytes 445 after 120 hrs by microdilution method; type: functional; settings: Trichophyton mentagrophytes, 445, 120 h
Outline: (§6)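 Broth microdilution in RPMI 1640 with glutamine, with fluconazole and amphotericin B as references. For filamentous fungi, MIC is expressed as the IC50, i.e. the concentration giving 50% growth reduction versus control. Each determination was done twice.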

[18] = tested on: Enterococcus sp.; assay: Antimicrobial activity against Enterococcus sp. J 14365/08 after 24 hrs by microdilution method; type: functional; settings: J 14365/08, 24 h; outline: as §4
[19] = tested on: Staphylococcus aureus; assay: Antimicrobial activity against methicillin-resistant Staphylococcus aureus H 5996/08 after 24 hrs by microdilution method; type: functional; settings: H 5996/08, 24 h; outline: as §5
[20] = tested on: Mycobacterium tuberculosis; assay: Antimycobacterial activity against Mycobacterium tuberculosis H37Rv 331/88 assessed as complete growth inhibition after 21 days; type: functional; settings: H37Rv 331/88, 504 h; outline: as §3
[21] = Inhibition of Mycobacterium tuberculosis H37Rv isocitrate lyase assessed as glyoxylate phenyl hydrazone formation at 10 uM
[22] = tested on: Mycobacterium kansasii; assay: Antimycobacterial activity against clinical isolate Mycobacterium kansasii 6509/96 assessed as complete growth inhibition after 14 days; type: functional; settings: 6509/96, 336 h; outline: as §1
[23] = Selectivity index, ratio of IC50 for human HepG2 cells to MIC for Mycobacterium tuberculosis H37Rv; type: toxicity, cell-based; settings: read-out: Selectivity Index
Outline: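 Selectivity index = HepG2 IC50 / MIC. HepG2 cells (passage 3–4) grown in Eagle's MEM with 10% FBS, L-glutamine and non-essential amino acids. Compounds added from DMSO, eight concentrations in triplicate, tetrazolium-reduction colorimetric read-out.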

[24] = Selectivity index, ratio of IC50 for human HepG2 cells to MIC for Trichophyton mentagrophytes 445
[25] = tested on: Trichophyton mentagrophytes; assay: Antimicrobial activity against Trichophyton mentagrophytes 445 after 72 hrs by microdilution method; type: functional; settings: Trichophyton mentagrophytes, 445, 72 h; outline: as §6
[26] = tested on: Mycobacterium kansasii; assay: Antimycobacterial activity against Mycobacterium kansasii 235/80 assessed as complete growth inhibition after 21 days; type: functional; settings: 235/80, 504 h; outline: as §1

Row | Structure (SMILES) | MIC [1] [µM] | Selectivity Index [2] | MIC [3] [µM] | MIC [4] [µM] | MIC [5] [µM] | MIC [6] [µM] | MIC [7] [µM] | MIC [8] [µM] | MIC [9] [µM] | MIC [10] [µM] | MIC [11] [µM] | Selectivity Index [12] | IC50 [13] [µM] | MIC [14] [µM] | MIC [15] [µM] | MIC [16] [µM] | MIC [17] [µM] | MIC [18] [µM] | MIC [19] [µM] | MIC [20] [µM] | other results
1 | CN(C)C(=S)Oc1ccc(Cl)cc1C(=O)Nc1ccc(F)cc1 | 16 (≈ 5.65 µg/mL) | 3.7 | 32 (≈ 11.3 µg/mL) | 32 (≈ 11.3 µg/mL) | 31.2 (≈ 11 µg/mL) | 31.2 (≈ 11 µg/mL) | 32 (≈ 11.3 µg/mL) | 31.2 (≈ 11 µg/mL) | 16 (≈ 5.65 µg/mL) | > 500 | 31.2 (≈ 11 µg/mL) | 3.7 | 117 | 32 (≈ 11.3 µg/mL) | 8 (≈ 2.82 µg/mL) | 15.6 (≈ 5.51 µg/mL) | 7.81 (≈ 2.76 µg/mL) | > 500 | 31.2 (≈ 11 µg/mL) | 16 (≈ 5.65 µg/mL) | inhibition [21]: 7%; MIC [22]: 32 µM (≈ 11.3 µg/mL); selectivity ratio [23]: 7.3; Selectivity Index [24]: 15; MIC [25]: 7.81 µM (≈ 2.76 µg/mL); MIC [26]: 32 µM (≈ 11.3 µg/mL)
2 | CN(C)C(=O)Oc1ccc(Cl)cc1C(=O)Nc1ccc(Cl)cc1 | 62.5 (≈ 22.1 µg/mL) | 1.5 | 62.5 (≈ 22.1 µg/mL) | 125 (≈ 44.2 µg/mL) | 125 (≈ 44.2 µg/mL) | 125 (≈ 44.2 µg/mL) | 62.5 (≈ 22.1 µg/mL) | 125 (≈ 44.2 µg/mL) | 62.5 (≈ 22.1 µg/mL) | > 125 | 125 (≈ 44.2 µg/mL) | 1.5 | 189 | 62.5 (≈ 22.1 µg/mL) | 16 (≈ 5.65 µg/mL) | 62.5 (≈ 22.1 µg/mL) | 31.2 (≈ 11 µg/mL) | 125 (≈ 44.2 µg/mL) | 62.5 (≈ 22.1 µg/mL) | 16 (≈ 5.65 µg/mL) | inhibition [21]: 6%; MIC [22]: 125 µM (≈ 44.2 µg/mL); selectivity ratio [23]: 11.8; Selectivity Index [24]: 6; MIC [25]: 31.2 µM (≈ 11 µg/mL); MIC [26]: 62.5 µM (≈ 22.1 µg/mL)
3 | CN(C)C(=O)Oc1ccc(Cl)cc1C(=O)Nc1ccc(F)cc1 | 62.5 (≈ 21 µg/mL) | 3.6 | 125 (≈ 42.1 µg/mL) | 125 (≈ 42.1 µg/mL) | > 125 | > 125 | 125 (≈ 42.1 µg/mL) | > 125 | 62.5 (≈ 21 µg/mL) | > 125 | > 125 | <=3.6 | 444 | 125 (≈ 42.1 µg/mL) | 32 (≈ 10.8 µg/mL) | 125 (≈ 42.1 µg/mL) | 125 (≈ 42.1 µg/mL) | 125 (≈ 42.1 µg/mL) | > 125 | 32 (≈ 10.8 µg/mL) | inhibition [21]: 8%; MIC [22]: 125 µM (≈ 42.1 µg/mL); selectivity ratio [23]: 14; Selectivity Index [24]: 3.6; MIC [25]: 125 µM (≈ 42.1 µg/mL); MIC [26]: 125 µM (≈ 42.1 µg/mL)
4 | CN(C)C(=S)Oc1ccc(Cl)cc1C(=O)Nc1ccc(Br)cc1 | 16 (≈ 6.62 µg/mL) | 2.7 | 16 (≈ 6.62 µg/mL) | 32 (≈ 13.2 µg/mL) | 0.49 (≈ 0.203 µg/mL) | 0.49 (≈ 0.203 µg/mL) | 16 (≈ 6.62 µg/mL) | 0.49 (≈ 0.203 µg/mL) | 16 (≈ 6.62 µg/mL) | > 500 | 0.49 (≈ 0.203 µg/mL) | 174.8 | 85.6 | 16 (≈ 6.62 µg/mL) | 8 (≈ 3.31 µg/mL) | 0.49 (≈ 0.203 µg/mL) | 1.95 (≈ 0.807 µg/mL) | > 500 | 0.49 (≈ 0.203 µg/mL) | 8 (≈ 3.31 µg/mL) | inhibition [21]: 11%; MIC [22]: 32 µM (≈ 13.2 µg/mL); selectivity ratio [23]: 10.7; Selectivity Index [24]: 843.9; MIC [25]: 1.95 µM (≈ 0.807 µg/mL); MIC [26]: 16 µM (≈ 6.62 µg/mL)
5 | CN(C)C(=S)Oc1ccc(Cl)cc1C(=O)Nc1ccc(Cl)cc1 | 8 (≈ 2.95 µg/mL) | 5.2 | 16 (≈ 5.91 µg/mL) | 16 (≈ 5.91 µg/mL) | 7.81 (≈ 2.88 µg/mL) | 7.81 (≈ 2.88 µg/mL) | 16 (≈ 5.91 µg/mL) | 7.81 (≈ 2.88 µg/mL) | 16 (≈ 5.91 µg/mL) | > 125 | 31.2 (≈ 11.5 µg/mL) | 21.4 | 83.5 | 16 (≈ 5.91 µg/mL) | 4 (≈ 1.48 µg/mL) | 3.9 (≈ 1.44 µg/mL) | 1.95 (≈ 0.72 µg/mL) | 125 (≈ 46.2 µg/mL) | 3.9 (≈ 1.44 µg/mL) | 8 (≈ 2.95 µg/mL) | inhibition [21]: 6%; MIC [22]: 16 µM (≈ 5.91 µg/mL); selectivity ratio [23]: 10.4; Selectivity Index [24]: 442.8; MIC [25]: 1.95 µM (≈ 0.72 µg/mL); MIC [26]: 16 µM (≈ 5.91 µg/mL)
